Assay outcomes as filed in PubChem.
rRNA inh HTS: reduced GFP signal of wild-type E. coli, primary screen, bacterial rRNA inhibitor project, GFP/RFP fluorescence, OD600, single point | E. coli WT GFP vs humanized-ribosome RFP mutants, 24 h; hits give low values; DMSO median 0, no signal -100 | GFP signal change (wild-type ribosome), % (test concentration not listed) | 350,000 tested, 1.6% active | AID 720706, 2013;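 active means significant combined selectivity score with lowered wild-type GFP, culture density cut under 30%, mutant RFP and density less affected; inactive means any of these conditions unmet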
S100A4 inh HTS: inhibitors of S100A4-myosin IIA peptide binding, primary screen, biochemical, fluorescence polarization, TAMRA-MyoIIA peptide | inhibition, % at 10.7 µM | Protein S100-A4 (Homo sapiens), P26447 | 360,000 tested, 0.14% active;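 active means mean inhibition of at least 70% across replicates, with every replicate also reaching that level; inconclusive means mean inhibition reaches 70% but some replicates fall short; inactive means mean inhibition below 70%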
Target sequence (P26447 whole entry, looked up): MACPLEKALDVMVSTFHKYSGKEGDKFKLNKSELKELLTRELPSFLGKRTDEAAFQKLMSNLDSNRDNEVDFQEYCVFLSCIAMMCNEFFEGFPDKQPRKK
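Test system: S100A4 monomer protein. Medium: HEPES buffer with Ca2+, pH 7.2. Reagent: fluorescent myosin IIA peptide, 5 nM. Compound dosing: single-point compound testing. Timing: 5 min between mix addition and reading. Benchmarks: DMSO neutral and TFP positive wells.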
PfHsp90 set2: growth inhibition of PfHsp90-expressing yeast, primary screen, antimalarial PfHsp90 inhibitor project, S. cerevisiae, BacTiter-Glo luminescence, single point, set 2 | inhibition, % at 9.4 µM | 310,000 tested, 0.32% active | BacTiter-Glo ATP, 48 h; yeast lacking PDR1 and PDR3 efflux regulators;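 active means every replicate shows inhibition above about 80%, whatever the replicate mean, limit read from the data; inconclusive means mean inhibition reaches the set limit but some replicate falls short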
MLL AF4-AF9 inh: inhibitors of AF4 peptide binding to AF9, primary screen, biochemical, AlphaScreen, biotin-AF4 peptide, FLAG-AF9, single point; AID 651704, 2012; Protein AF-9 (Homo sapiens), P42568; 350,000 tested, 0.47% active; inhibition, % at 10 µM;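 active means every replicate reaching a set inhibition limit, whatever the replicate mean, cut at about 25% in these data; inconclusive means mean inhibition reaches that limit but some replicates miss it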
Target sequence (P42568 whole entry, looked up): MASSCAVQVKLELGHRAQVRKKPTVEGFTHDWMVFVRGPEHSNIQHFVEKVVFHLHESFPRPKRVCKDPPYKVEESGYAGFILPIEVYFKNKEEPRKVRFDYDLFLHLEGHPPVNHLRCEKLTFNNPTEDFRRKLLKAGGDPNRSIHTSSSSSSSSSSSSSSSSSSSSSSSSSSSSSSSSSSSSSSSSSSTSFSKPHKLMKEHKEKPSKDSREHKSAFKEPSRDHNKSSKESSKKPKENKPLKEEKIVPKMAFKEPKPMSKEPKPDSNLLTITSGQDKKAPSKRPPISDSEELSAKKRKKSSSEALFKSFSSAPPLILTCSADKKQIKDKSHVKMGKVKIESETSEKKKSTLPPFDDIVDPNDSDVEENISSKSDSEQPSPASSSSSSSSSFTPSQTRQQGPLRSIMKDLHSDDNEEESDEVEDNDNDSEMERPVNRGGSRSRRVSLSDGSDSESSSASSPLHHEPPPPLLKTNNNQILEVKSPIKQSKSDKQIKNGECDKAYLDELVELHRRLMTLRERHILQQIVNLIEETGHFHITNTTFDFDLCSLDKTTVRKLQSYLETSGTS
DENV2 CPE: inhibitors of DENV2 cytopathic effect, primary screen, cell-based, plate reader, single concentration; DENV2-infected cells, cytopathic effect rescue; CPE inhibition, % at 9.99 µM; 350,000 tested, 1.7% active; AID 651640, 2012; in the data active means CPE inhibition above about 20%, passing the limit was not always enough; inconclusive means no clear call, values can overlap the other calls; tested in BHK-21 cells
Cneo AK release: Cryptococcus neoformans cell lysis inducers, primary screen, AK release luminescence, single concentration; C. neoformans lysis, adenylate kinase release luminescence, 4 h; normalised: neutral wells 0, clomiphene wells 100; lysis activity, % at 15 µM; 360,000 tested, 0.2% active; AID 651654, 2012;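 active means mean lysis activity across replicates of at least 80%, whatever share of replicates individually reach that level; inactive means mean lysis activity below 80%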
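read-out = cell lysis signal | test system = log-phase Cryptococcus neoformans yeast cells | input = cells at 5 × 10^6 per mL | medium = fresh YPD growth medium | signal = luminescent adenylate kinase detection reagent | timing = 4 h at 37 °C static, read 1 h later | dosing = single dose | controls = Clomiphene as positive lysis control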
Hits are given with their value; n = inactive; u = inconclusive; x = not tested or not shown; + = active, no number; ! = repeats disagree. This is a sample that favours compounds with a hit; in the whole collection about 3.2% have one here.

SMILES	rRNA inh HTS	S100A4 inh HTS	PfHsp90 set2	MLL AF4-AF9 inh	DENV2 CPE	Cneo AK release
O=C(CC1CC1)N1CC2(C1)[C@@H](c1ccccc1)[C@H](CO)N2C(=O)c1cnccn1	n	n	x	n	n	x
C[C@H]1CN([C@@H](C)CO)C(=O)c2cccc(NC(=O)c3ccncc3)c2O[C@@H]1CN(C)Cc1ccccc1	n	n	x	n	n	n
Cc1ccc(S(=O)(=O)Nc2cccc3c2O[C@@H](CN(C)C(=O)Nc2ccc4c(c2)OCO4)[C@@H](C)CN([C@H](C)CO)C3=O)cc1	n	n	x	n	22	n
CCCNC(=O)N1C[C@@H]2[C@H](c3ccccc31)[C@H](CO)N2C(=O)NCCC	n	n	x	n	n	n
CCSc1nc2sc3c(c2c(=O)n1CC)CCC3	n	n	n	n	39.8	n
C[C@@H]1CN([C@H](C)CO)C(=O)c2cc(C#CC3CCCC3)cnc2O[C@@H]1CN(C)C(=O)C1CC1	n	n	x	n	n	n
COc1ccccc1C(=O)Nc1ccc(C)cc1C(=O)c1ccccc1	x	n	n	n	n	x
CO[C@@H]1CN(C)C(=O)c2ccc(NS(C)(=O)=O)cc2OC[C@H](C)N(Cc2nccs2)C[C@@H]1C	n	n	x	n	72	n
COc1ccc(C(=O)NC(=S)N(C)C2CCCCC2)cc1	n	n	n	n	n	n
COc1ccc2c3c([nH]c2c1)[C@H](CO)N(S(C)(=O)=O)CC31CN(C(=O)c2cccnc2)C1	n	n	x	n	n	x
CCCC(=O)Nc1ccc2c(c1)OC[C@H](C)N(C(=O)c1ccccn1)C[C@H](C)[C@@H](OC)CN(C)C2=O	n	n	x	n	n	n
C[C@@H]1CN([C@H](C)CO)C(=O)Cc2cc(NC(=O)C3CC3)ccc2O[C@H]1CN(C)C(=O)Nc1ccccc1	n	n	x	n	105.0	n
C[C@@H]1CN([C@@H](C)CO)C(=O)c2cc(NS(C)(=O)=O)ccc2O[C@@H](C)CCCCO[C@@H]1CN(C)C(=O)CCC(F)(F)F	n	n	x	n	n	n
C[C@@H]1CCCCO[C@H](CN(C)S(=O)(=O)c2ccc(F)cc2)[C@@H](C)CN([C@H](C)CO)C(=O)c2cc(NS(=O)(=O)c3cn(C)cn3)ccc2O1	n	n	x	n	22.9	n
O=C(NC(=S)NNC(=O)c1ccccc1O)c1cccs1	n	n	n	n	n	n
Cc1ccc(S(=O)(=O)N(C)C[C@@H]2OCCCC[C@H](C)Oc3ccc(NC(=O)Nc4ccccc4)cc3C(=O)N([C@@H](C)CO)C[C@@H]2C)cc1	n	n	x	n	n	n
C[C@@H](NC(=O)C[C@H]1CC[C@H]2[C@@H](COC[C@H](O)CN2C(=O)Nc2ccccc2)O1)c1ccccc1	n	n	x	n	50	n
C[C@H]1CN([C@@H](C)CO)C(=O)c2cccc(NS(=O)(=O)c3cn(C)cn3)c2O[C@H]1CN(C)C(=O)Nc1ccc(C(F)(F)F)cc1	n	n	x	n	n	n
Cc1cccc(NC(=S)N(CCc2ccncc2)C(C)C)c1C	n	n	n	n	n	x
O=C(O)c1ccccc1-c1c2cc(I)c(=O)c(I)c-2oc2c(I)c(O)c(I)cc12	n	+	n	n	u	n
O=C(/C=C/c1ccccc1Cl)Nc1ccc2c(c1)C(=O)NC2=O	n	n	n	n	n	n
C[C@@H]1CN([C@@H](C)CO)C(=O)c2cc(C#CC(C)(C)O)cnc2O[C@@H]1CN(C)Cc1cncnc1	n	n	x	n	22.7	n
O=C(N/N=C/c1c[nH]c2ccc(Br)cc12)C1CC1	-34	n	n	n	n	x
CO[C@@H](CN(C)C(=O)C1CCOCC1)[C@@H](C)CN([C@@H](C)CO)S(=O)(=O)c1ccccc1	n	n	x	n	n	n
COc1ccc(CNC(=O)C[C@@H]2CC[C@H](NS(=O)(=O)c3cccc(OC)c3)[C@H](CO)O2)cc1	n	n	x	n	n	n
SMILES	rRNA inh HTS	S100A4 inh HTS	PfHsp90 set2	MLL AF4-AF9 inh	DENV2 CPE	Cneo AK release
O=C(Nc1ccc(-n2ccc(C(F)(F)F)n2)cc1)Nc1cccc(Cl)c1	-51	n	n	x	n	x
CC(C)NC(=O)N1C[C@H]2[C@@H](c3ccccc31)[C@@H](CO)N2C(=O)Nc1cccc(F)c1	n	n	x	n	n	n
O=C(N[C@@H]1CC[C@@H](CCNS(=O)(=O)c2cccc(Cl)c2)O[C@H]1CO)c1ccccc1	n	n	x	n	76.9	n
C[C@H]1CCCCO[C@H](CN(C)Cc2ccc3c(c2)OCO3)[C@@H](C)CN([C@@H](C)CO)C(=O)c2cc(NS(C)(=O)=O)ccc2O1	n	n	x	n	n	n
Cc1ccc(N=Cc2cc(Cc3ccccc3Cl)cc([N+](=O)[O-])c2O)c(O)c1	x	x	111	x	x	x
Cc1ccc(OCc2nnc(SCc3cc(=O)[nH]c4ccccc34)n2-c2ccccc2)cc1	n	n	n	n	60.3	x
COCCNC(=O)C[C@@H]1C[C@H]2c3cc(NC(=O)C4CCC4)ccc3O[C@H]2[C@H](CO)O1	n	n	x	n	n	n
COCCNC(=O)C[C@H]1C=C[C@H](NS(=O)(=O)c2ccc(C)cc2)[C@@H](CO)O1	n	n	x	n	x	105.3
O=C(C[C@@H]1CC[C@@H]2[C@H](COC[C@H](O)CN2Cc2ccc(Oc3ccccc3)cc2)O1)Nc1nccs1	n	n	x	n	n	n
COC(=O)c1cc(C(=O)c2c(C)cc3ccccn23)cc([N+](=O)[O-])c1	-21.6	n	n	n	n	n
C[C@@H]1CN([C@H](C)CO)C(=O)c2cc(NC(=O)CCN3CCOCC3)ccc2O[C@H]1CN(C)Cc1ccc(-c2ccccc2)cc1	n	n	x	n	n	n
O=[N+]([O-])c1ccc(NC(c2ccccc2)c2ccc3cccnc3c2O)cc1 (stereo not drawn)	x	n	112.5	n	n	n
C[C@@H]1CN([C@H](C)CO)C(=O)c2cc(-c3ccccc3F)cnc2O[C@@H]1CN(C)C(=O)c1ccccn1	n	n	x	n	n	n
COc1ccc(CN2CCNC(=O)C2CC(=O)NCC2CCOCC2)c(C)c1C (stereo not drawn)	n	n	n	n	89	n
COc1ccccc1N(CC(=O)NCCSCc1ccccc1)S(=O)(=O)c1ccccc1	-15	n	x	n	n	n
Cc1cc2c([nH]c3ccccc32)c(C)n1	n	n	n	n	u	n
O=C(OCn1ncc(Cl)c(Cl)c1=O)c1cccc(C(F)(F)F)c1	x	x	99	x	x	n
O=C(CNC(=O)C(c1ccccc1)c1ccccc1)N/N=C/c1ccc(O)cc1O	-20	n	n	n	n	x
